Legend:
Plasmodium falciparum [1] = experiment: ST_JUDE: Plasmodium falciparum 3D7 EC50 (uM) as measured by SYBR green dye; format: functional, organism-based
Plasmodium falciparum [2] = experiment: ST_JUDE: Plasmodium falciparum K1 EC50 (uM) as measured by SYBR green dye; format: functional, organism-based
Plasmodium falciparum [3] = experiment: ST_JUDE: Cytotoxicity against Plasmodium falciparum 3D7; format: functional, organism-based
Outline: (§1)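 Asexual P. falciparum grown in human erythrocytes, exposed to compounds for 72 h, and growth read as the DNA quantity in treated versus control cultures. Dose-response run at 12 concentrations from 10 μM to 5 nM.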

Plasmodium falciparum [4] = experiment: ST_JUDE: Cytotoxicity against Plasmodium falciparum K1; format: functional, organism-based; outline: as §1
Plasmodium falciparum [5] = experiment: ST_JUDE: Cytotoxicity against Plasmodium falciparum V1/S; format: functional, organism-based
Toxoplasma gondii = experiment: ST_JUDE: Growth inhibition of to Toxoplasma gondii, in human U-2OS cells, as measured by luciferase.; format: functional, organism-based; conditions: RH, U2OS
Outline: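 T. gondii parasites engineered to express luciferase; drug sensitivity read by luminescence.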

Trypanosoma brucei = experiment: ST_JUDE: Cytotoxicity using luciferase to measure ATP as an indicator of the viability of Trypanosoma brucei; format: functional, organism-based
Leishmania major = experiment: ST_JUDE: Cytotoxicity using Alamar Blue to measure viability of Leishmania major; format: functional, organism-based
Outline: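 L. major promastigotes; drug susceptibility read with Alamar Blue.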

[6] = ST_JUDE: Cytotoxicity using luciferase to measure ATP as an indicator of the viability of human foreskin fibroblast cells (BJ); format: toxicity, cell-based
[7] = ST_JUDE: Cytotoxicity using luciferase to measure ATP as an indicator of the viability of human epithelial hepatocellular carcinoma cells (HepG2); format: toxicity, cell-based
[8] = ST_JUDE: Cytotoxicity using luciferase to measure ATP as an indicator of the viability of human epithelial embryonic kidney cells (HEK293); format: toxicity, cell-based
[9] = ST_JUDE: Cytotoxicity using luciferase to measure ATP as an indicator of the viability of human Burkitt''s lymphoma lymphoblast cells (Raji); format: toxicity, cell-based
Plasmodium falciparum [10] = experiment: ST_JUDE: Cytotoxicity against Plasmodium falciparum Dd2; format: functional, organism-based
Plasmodium falciparum [11] = experiment: ST_JUDE: Cytotoxicity against Plasmodium falciparum W2; format: functional, organism-based
Plasmodium falciparum [12] = experiment: ST_JUDE: Cytotoxicity against Plasmodium falciparum SB-A6; format: functional, organism-based
Plasmodium falciparum [13] = experiment: ST_JUDE: Cytotoxicity against Plasmodium falciparum D10 transfected with yeast DHOD; format: functional, organism-based

SMILES | EC50 (Plasmodium falciparum [1]) | EC50 (Plasmodium falciparum [2]) | EC50 (Plasmodium falciparum [3]) | EC50 (Plasmodium falciparum [4]) | EC50 (Plasmodium falciparum [5]) | EC50 (Toxoplasma gondii) | EC50 (Trypanosoma brucei) | EC50 (Leishmania major) | EC50 [6] | EC50 [7] | EC50 [8] | EC50 [9] | EC50 (Plasmodium falciparum [10]) | EC50 (Plasmodium falciparum [11]) | EC50 (Plasmodium falciparum [12]) | EC50 (Plasmodium falciparum [13])
COc1cc(C2CC(=O)NC3=C2C(=O)CC(c2ccccc2Cl)C3)cc(Br)c1O (stereo not given) | 1280 nM | 945 nM | 1860 nM | 1910 nM | 2730 nM | > 29700 nM | 16400 nM | > 23200 nM | > 54200 nM | > 54200 nM | > 54200 nM | > 54200 nM | 1910 nM | 1060 nM | 2450 nM | 1930 nM
CCCCCCn1c(=N)n(CC(O)COc2ccccc2C)c2ccccc21 (stereo not given) | 1260 nM | 715 nM | 2200 nM | 1430 nM | 2090 nM | 13900 nM | 3730 nM | > 23400 nM | 16800 nM | 6980 nM | 20300 nM | 12600 nM | 1110 nM | 1290 nM | 4670 nM | 6570 nM
CN1C(=O)/C(=C\c2ccccc2Cl)Sc2ccc(C(=O)NC3CCN(Cc4ccccc4)CC3)cc21 | 276 nM | 254 nM | 1740 nM | 2910 nM | 3970 nM | > 23300 nM | 3470 nM | > 18200 nM | > 42500 nM | 17900 nM | > 42500 nM | > 42500 nM | 1150 nM | > 10900 nM | 717 nM | 1090 nM
CO/C(O)=C1\C(C)=NC2=C(C(=O)CC(c3ccc(OC)c(OC)c3)C2)C1c1ccccc1F (stereo not given) | 504 nM | 433 nM | 427 nM | 412 nM | 911 nM | > 24500 nM | > 42900 nM | > 19200 nM | > 44800 nM | > 44800 nM | > 44800 nM | > 44800 nM | 766 nM | 296 nM | 556 nM | 746 nM
Cc1ccc2c(c1)N(C)/C(=C/c1sc3ccccc3[n+]1CCO)S2 | 1580 nM | 440 nM | 320 nM | 420 nM | 546 nM | > 10600 nM | 6040 nM | > 8280 nM | > 19300 nM | > 19300 nM | > 19300 nM | 2100 nM | 341 nM | 432 nM | 514 nM | 362 nM
CCOC(=O)C1(Cc2ccccc2)CCN(Cc2cccc(OC)c2O)CC1 | 2290 nM | 1050 nM | 1490 nM | 645 nM | 908 nM | > 20300 nM | 30900 nM | > 15800 nM | > 37000 nM | > 37000 nM | > 37000 nM | > 37000 nM | 1760 nM | 1430 nM | 3000 nM | 2550 nM
CN(C(=O)c1cc2c(s1)-c1ccccc1S(=O)(=O)C2)c1cccc(C(F)(F)F)c1 | 744 nM | 1250 nM | 350 nM | 356 nM | 684 nM | > 22400 nM | 18100 nM | > 17500 nM | > 40800 nM | > 40800 nM | > 40800 nM | > 40800 nM | 335 nM | 116 nM | 414 nM | 431 nM
OC(CNC1CCCC1)Cn1c2ccc(Cl)cc2c2cc(Cl)ccc21 (stereo not given) | 990 nM | 146 nM | 576 nM | 258 nM | 690 nM | > 13300 nM | 2020 nM | > 10400 nM | > 24300 nM | 8670 nM | 20500 nM | 10900 nM | 253 nM | 572 nM | 635 nM | 652 nM
Cc1ccc(C(O)(CNCc2ccccc2)c2ccc(Br)cc2)cc1 (stereo not given) | 2230 nM | 1110 nM | 2100 nM | 1170 nM | 1280 nM | > 26500 nM | 9550 nM | > 20700 nM | > 48300 nM | 20000 nM | > 48300 nM | 35500 nM | 1470 nM | 4370 nM | 3450 nM | 1730 nM
Clc1ccc(Nc2nc(NCc3ccco3)c3ccccc3n2)cc1 | 797 nM | 1710 nM | 1260 nM | 1830 nM | > 11900 nM | > 25400 nM | 9210 nM | 0.6 nM | > 46400 nM | 24000 nM | 31200 nM | > 46400 nM | 818 nM | > 11900 nM | 388 nM | 1150 nM

Reference: ChEMBL document CHEMBL1154198, “Chemical genetics of Plasmodium falciparum” (Nature, 2010)
